As usually defined, the Ki is a measure of affinity in units of concentration, obtained from inhibition or displacement. High values mean weaker binding, low ones tighter binding.

Activity calls are given as the source filed them. No cut-off for these calls is given here.

Our source for the Ki, Ratio Ki and Activity values is ChEMBL document CHEMBL2331119 (Bioorg Med Chem Lett, 2013).

The target in test [1] is Sodium-dependent dopamine transporter (Homo sapiens, UniProt Q01959). As to the kind of experiment: Inhibition of [3H]dopamine uptake at human DAT expressed in COS7 cells after 3 mins by beta-counting. In kind it is cell-based, COS-7.
In test [2] the target is Sodium-dependent noradrenaline transporter (Homo sapiens, UniProt P23975). As to the kind of experiment: Inhibition of [3H]dopamine uptake at human NET expressed in COS7 cells after 5 mins by beta-counting. In kind it is cell-based, COS-7.
Test [3] has as its target T1, Sodium-dependent serotonin transporter (Homo sapiens, UniProt P31645). In kind it is cell-based, COS-7.
Target sequence in this assay (P31645 whole entry): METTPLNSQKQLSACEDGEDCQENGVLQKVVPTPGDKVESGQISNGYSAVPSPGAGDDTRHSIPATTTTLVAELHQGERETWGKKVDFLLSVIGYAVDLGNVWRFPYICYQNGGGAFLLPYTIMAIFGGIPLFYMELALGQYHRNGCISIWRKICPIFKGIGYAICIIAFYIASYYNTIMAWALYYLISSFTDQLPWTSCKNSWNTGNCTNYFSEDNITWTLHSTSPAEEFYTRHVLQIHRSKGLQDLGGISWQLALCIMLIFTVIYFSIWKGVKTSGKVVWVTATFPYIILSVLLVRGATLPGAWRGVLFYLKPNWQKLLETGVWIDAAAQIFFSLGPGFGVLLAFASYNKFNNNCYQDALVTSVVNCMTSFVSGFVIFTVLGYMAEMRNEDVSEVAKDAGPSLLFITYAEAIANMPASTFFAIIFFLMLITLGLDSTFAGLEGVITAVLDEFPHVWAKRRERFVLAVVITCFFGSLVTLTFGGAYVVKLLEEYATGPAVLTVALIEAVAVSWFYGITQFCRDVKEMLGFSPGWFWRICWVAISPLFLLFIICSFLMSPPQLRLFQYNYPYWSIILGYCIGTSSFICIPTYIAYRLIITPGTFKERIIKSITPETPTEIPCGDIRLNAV
In test [4] the test system is COS-7. As to the kind of experiment: Ratio of Ki for human NET expressed in COS7 cells to Ki for human SERT expressed in COS7 cells. In kind it is cell-based.
The target of test [5] is T1, Sodium-dependent serotonin transporter. Briefly: Binding affinity to EGFP fused human SERT expressed in HEK293 cells after 1 hr by confocal microscopy in presence of 5-HT. Format: cell-based. The method in brief:
(§1)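 Live HEK293 cells stably expressing EGFP-hSERT were incubated 1 h at 37°C with 20 nM rhodamine-labeled ligand. […] Confocal microscopy scored red-channel fluorescence at the cell surface against EGFP (green) distribution. Images are representative of more than 3 individual experiments.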
Target sequence in this assay (P31645 whole entry, looked up): as the sequence (P31645 whole entry) above

Test [6] deals with COS-7. Briefly: Ratio of Ki for human DAT expressed in COS7 cells to Ki for human SERT expressed in COS7 cells. In kind it is cell-based.
In test [7] the target is T1, Sodium-dependent serotonin transporter. Briefly: Binding affinity to EGFP fused human SERT expressed in HEK293 cells after 1 hr by confocal microscopy. Format: cell-based. The method in brief:
as §1
Target sequence in this assay (P31645 whole entry, looked up): as the sequence (P31645 whole entry) above

For test [8] the target is unchanged. As to the kind of experiment: Binding affinity to EGFP fused human SERT expressed in HEK293 cells after 1 hr by confocal microscopy in presence of S-citalopram. Format: cell-based. The essentials: as §1
Target sequence in this assay (P31645 whole entry, looked up): as the sequence (P31645 whole entry) above
Test [9] has the same target. Briefly: Binding affinity to EGFP fused human SERT expressed in HEK293 cells after 1 hr by confocal microscopy in presence of paroxetine. Format: cell-based. The method in brief:
as §1
Target sequence in this assay (P31645 whole entry, looked up): as the sequence (P31645 whole entry) above

Chain of Sodium-dependent noradrenaline transporter (P23975 whole entry): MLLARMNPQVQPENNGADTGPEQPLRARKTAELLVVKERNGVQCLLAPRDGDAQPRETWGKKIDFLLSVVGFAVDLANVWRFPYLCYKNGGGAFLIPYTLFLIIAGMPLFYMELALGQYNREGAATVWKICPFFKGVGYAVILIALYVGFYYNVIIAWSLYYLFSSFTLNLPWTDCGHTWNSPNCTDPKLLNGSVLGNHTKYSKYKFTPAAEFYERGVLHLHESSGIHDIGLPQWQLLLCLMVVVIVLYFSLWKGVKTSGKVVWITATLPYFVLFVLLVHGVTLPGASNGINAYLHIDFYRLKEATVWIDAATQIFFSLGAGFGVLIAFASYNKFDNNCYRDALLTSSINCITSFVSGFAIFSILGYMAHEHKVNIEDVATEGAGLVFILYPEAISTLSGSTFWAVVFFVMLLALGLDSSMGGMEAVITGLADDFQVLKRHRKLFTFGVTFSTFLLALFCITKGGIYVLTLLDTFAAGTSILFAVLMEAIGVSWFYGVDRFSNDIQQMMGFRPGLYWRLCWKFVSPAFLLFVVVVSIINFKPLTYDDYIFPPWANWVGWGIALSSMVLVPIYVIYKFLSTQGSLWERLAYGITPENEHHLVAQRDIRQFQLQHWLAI
Chain of Sodium-dependent dopamine transporter (Q01959 whole entry): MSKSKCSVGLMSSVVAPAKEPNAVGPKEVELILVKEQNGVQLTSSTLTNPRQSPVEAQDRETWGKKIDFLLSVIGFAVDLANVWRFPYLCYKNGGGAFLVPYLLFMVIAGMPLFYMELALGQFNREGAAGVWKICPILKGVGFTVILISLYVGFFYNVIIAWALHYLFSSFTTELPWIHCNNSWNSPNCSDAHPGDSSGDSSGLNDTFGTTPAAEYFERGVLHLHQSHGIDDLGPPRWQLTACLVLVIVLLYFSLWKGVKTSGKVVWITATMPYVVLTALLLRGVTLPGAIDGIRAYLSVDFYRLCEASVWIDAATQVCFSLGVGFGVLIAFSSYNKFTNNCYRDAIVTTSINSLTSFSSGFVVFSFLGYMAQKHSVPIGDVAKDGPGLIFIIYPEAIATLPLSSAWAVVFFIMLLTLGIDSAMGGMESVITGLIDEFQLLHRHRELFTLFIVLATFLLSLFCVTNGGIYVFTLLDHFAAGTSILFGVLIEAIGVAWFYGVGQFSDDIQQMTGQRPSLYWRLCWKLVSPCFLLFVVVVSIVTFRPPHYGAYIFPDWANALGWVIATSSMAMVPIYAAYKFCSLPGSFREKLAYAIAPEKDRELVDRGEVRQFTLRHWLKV

For `CCN(CC)c1ccc2c(-c3ccc(S(=O)(=O)NCCCCCC(=O)NCCN4[C@@H]5CC[C@@H]4[C@@H](C(=O)OC)[C@@H](c4ccc(Cl)c(Cl)c4)C5)cc3S(=O)(=O)[O-])c3ccc(=[N+](CC)CC)cc-3oc2c1`, the results for the inhibition constant (Ki) in [1], in [2] and in test [3] were 62 nM, 194 nM and 392 nM, respectively.

Consider `CCN(CC)c1ccc2c(-c3ccc(S(=O)(=O)NCCCCCC(=O)NCCC(=O)Nc4cccc(-c5ccc6c(c5)COC6(CCCN(C)C)c5ccc(F)cc5)c4)cc3S(=O)(=O)[O-])c3ccc(=[N+](CC)CC)cc-3oc2c1` (stereo not drawn), for which the Ratio Ki with COS-7 [4] and with COS-7 [6] was 50 in each case. In addition, the Ki worked out at 10900 nM in [1], 11800 nM in test [2] and 225 nM in [3]. The outcome in test [5], in test [8] and in test [9] was inactive. Also, the result in [7] was Active.

`CN(C)CCCC1(c2ccc(F)cc2)OCc2cc(-c3cccc(N)c3)ccc21` (stereo not drawn) registered an inhibition constant Ki in test [3] of 390 nM.
